{"source": "ChEMBL document CHEMBL3997810", "about": "“A Novel Potent Anticancer Compound Optimized from a Natural Oridonin Scaffold Induces Apoptosis and Cell Cycle Arrest through the Mitochondrial Pathway” (J Med Chem, 2017)", "key": {"MCF7 [1]": {"system": "MCF7", "test": "Cell cycle arrest in human MCF7 cells assessed as accumulation at G2/M phase at 0.25 uM after 48 hrs by propidium iodide staining based flow cytometry (reference value: 13.05%)", "type": "functional", "procedure,_shortened": "(§1)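 MCF-7 cells, 5 × 10^4 per well, seeded overnight, then exposed to 0.125–1 μM compound, or DMSO, for 48 h. Ethanol-fixed (70%, −20 °C, 12 h) and stained with PI/RNase at 37 °C for 30 min. Phase distribution determined by flow cytometry.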"}, "MCF7 [2]": {"system": "MCF7", "test": "Induction of apoptosis in human MCF7 cells assessed as decrease in Bcl2 protein expression at 0.5 to 1 uM after 48 hrs by Western blot method", "type": "functional, cell-based", "procedure,_shortened": "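MCF-7 cells exposed to 0–1 μM compound for 48 h, then lysed on ice. Lysate (20 μg protein) run on 8–12% SDS-PAGE and transferred to PVDF. Probed overnight at 4 °C with primary antibodies, then fluorescent secondaries. Band densities normalized to β-actin. Mean ± SD of three independent experiments.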"}, "MCF7 [3]": {"system": "MCF7", "test": "Induction of apoptosis in human MCF7 cells assessed as live cells at 0.25 uM after 24 hrs by Annexin-V FITC/propidium iodide staining based flow cytometry (reference value: 97%)", "type": "functional"}, "MCF7 [4]": {"system": "MCF7", "test": "Induction of apoptosis in human MCF7 cells assessed as live cells at 0.5 uM after 24 hrs by Annexin-V FITC/propidium iodide staining based flow cytometry (reference value: 97%)", "type": "functional"}, "Mus musculus": {"system": "Mus musculus", "test": "Toxicity in ICR mouse xenografted with […] cells assessed as changes in body weight at 20 mg/kg/day, iv for 3 weeks measured once in 2 days during compound dosing", "type": "organism-based", "conditions": "in vivo", "procedure,_shortened": "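Mice received 1 × 10^6 tumor cells subcutaneously in the right flank: MCF-7 in male BALB/c nude mice aged six weeks, H22 in male ICR mice aged five weeks. After 7 d they were randomized (six or eight per group). Dosing was 20 mg/kg iv daily in 10% DMF/2% poloxamer/88% saline for 21 or 28 days; saline control. Body weight was recorded every 2 days.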"}, "MCF7 [5]": {"system": "MCF7", "test": "Induction of apoptosis in human MCF7 cells after 24 hrs by Annexin-V FITC/propidium iodide staining based flow cytometry", "type": "functional, cell-based"}, "Bel-7402 [6]": {"system": "Bel-7402", "test": "Cell cycle arrest in human Bel7402 cells assessed as accumulation at S phase at 1 uM after 48 hrs by propidium iodide staining based flow cytometry (reference value: 8.78%)", "type": "functional"}, "Bel-7402 [7]": {"system": "Bel-7402", "test": "Cell cycle arrest in human Bel7402 cells assessed as accumulation at G2/M phase at 0.5 uM after 48 hrs by propidium iodide staining based flow cytometry (reference value: 56.61%)", "type": "functional"}, "MCF7 [8]": {"system": "MCF7", "test": "Induction of mitochondrial membrane potential depolarization in human MCF7 cells assessed as ratio of red fluorescence to green fluorescence at 1 uM after 36 hrs by JC1 staining based fluorescence microscopic method (reference value: 1.433)", "type": "functional", "procedure,_shortened": "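MCF-7 cells were treated with 0, 0.25, 0.5 or 1 μM for 36 h and loaded with 10 μg/mL JC-1 for 30 min at 37 °C, then washed in PBS. Monomers were read at ex 490/em 535 nm and aggregates at ex 525/em 600 nm, by plate reader or fluorescence microscopy. The red/green ratio came from 10,000 cells per group, in triplicate, mean ± SD.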"}, "[9]": {"test": "Selectivity ratio of IC50 for human L02 cells to IC50 for human Bel7402 cells"}, "MCF7 [10]": {"system": "MCF7", "test": "Induction of apoptosis in human MCF7 cells assessed as late apoptotic cells at 0.125 uM after 24 hrs by Annexin-V FITC/propidium iodide staining based flow cytometry (reference value: 0.255%)", "type": "functional"}, "MCF7 [11]": {"system": "MCF7", "test": "Cell cycle arrest in human MCF7 cells assessed as accumulation at G2/M phase at 0.125 uM after 48 hrs by propidium iodide staining based flow cytometry (reference value: 13.05%)", "type": "functional", "procedure,_shortened": "as §1"}, "MCF7 [12]": {"system": "MCF7", "test": "Induction of apoptosis in human MCF7 cells assessed as necrotic cells at 0.5 uM after 24 hrs by Annexin-V FITC/propidium iodide staining based flow cytometry (reference value: 0.102%)", "type": "functional"}, "[13]": {"test": "Antiproliferative activity against human KB/CP4 cells after 48 hrs by MTT assay", "type": "functional, cell-based", "conditions": "KB/CP4, 48 h", "procedure,_shortened": "(§2)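 Colorimetric MTT assay. KB-3-1, NCI-H460 and Bel-7404 cells were seeded at 4000 cells/well; resistant KB/CP4, NCI-H460/MX20 and Bel-7404/CP20 were seeded at 7000 cells/well. Cells were pre-incubated 24 h at 37 °C, 5% CO2, then exposed to a compound concentration series for 48 h with DMSO ≤0.25%. Absorbance read at 570 nm. Quadruplicate wells, three repeats; means ± SD.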"}, "MCF7 [14]": {"system": "MCF7", "test": "Induction of apoptosis in human MCF7 cells assessed as late apoptotic cells at 1 uM after 24 hrs by Annexin-V FITC/propidium iodide staining based flow cytometry (reference value: 0.255%)", "type": "functional"}, "Bel-7402 [15]": {"system": "Bel-7402", "test": "Antiproliferative activity against human Bel7402 cells after 72 hrs by MTT assay", "type": "functional, cell-based", "conditions": "Bel-7402, 72 h", "procedure,_shortened": "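MGC-803 and MCF-7 cells grown in DMEM (MCF-7 with 1× NEAA); Bel-7402 and K562 grown in RPMI 1640; all media with 10% FBS. Cells seeded at 3500/well, pre-incubated 24 h, then exposed to compounds in fresh medium (DMSO ≤0.25%) for 72 h at 37 °C. MTT read-out at 570 nm. Quadruplicate wells, repeated three times; means ± SD (n = 3).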"}, "Bel-7402 [16]": {"system": "Bel-7402", "test": "Cell cycle arrest in human Bel7402 cells assessed as accumulation at G2/M phase at 4 uM after 48 hrs by propidium iodide staining based flow cytometry (reference value: 56.61%)", "type": "functional"}, "MCF7 [17]": {"system": "MCF7", "test": "Induction of apoptosis in human MCF7 cells assessed as early apoptotic cells at 0.125 uM after 24 hrs by Annexin-V FITC/propidium iodide staining based flow cytometry (reference value: 2.65%)", "type": "functional"}, "Bel-7402 [18]": {"system": "Bel-7402", "test": "Cell cycle arrest in human Bel7402 cells assessed as accumulation at S phase at 0.5 uM after 48 hrs by propidium iodide staining based flow cytometry (reference value: 8.78%)", "type": "functional"}, "BEL-7404 tumor cell line": {"system": "BEL-7404 tumor cell line", "test": "Antiproliferative activity against human Bel7404 cells after 48 hrs by MTT assay", "type": "functional, cell-based", "conditions": "BEL-7404, 48 h", "procedure,_shortened": "as §2"}, "MCF7 [19]": {"system": "MCF7", "test": "Induction of apoptosis in human MCF7 cells assessed as increase in Bax protein expression at 0.5 to 1 uM after 48 hrs by Western blot method", "type": "functional, cell-based", "procedure,_shortened": "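MCF-7 cells were treated at 0, 0.125, 0.25, 0.5 or 1 μM for 48 h, washed in ice-cold PBS and lysed on ice for 20 min. Lysates were spun at 13,000 g, 4 °C. 20 μg protein was run on SDS-PAGE and blotted to PVDF, probed overnight at 4 °C with primary antibodies, then with fluorescent secondary antibodies. Band density was expressed relative to β-actin; three independent experiments.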"}}, "note": "The source made the active and inactive calls. No cut-off for these calls is given here."}
{"smiles": "C=C1C(=O)[C@]23[C@H](OC(=O)/C=C/c4ccccc4)[C@H]1CC[C@H]2[C@]12C=CCC(C)(C)[C@H]1[C@H](O)[C@]3(O)OC2", "values": [{"measurement": "Activity", "setting": "MCF7 [1]", "result": 16.73, "unit": "%"}, {"measurement": "Activity", "setting": "MCF7 [2]", "result": "Active"}, {"measurement": "Activity", "setting": "MCF7 [3]", "result": 69.7, "unit": "%"}, {"measurement": "Activity", "setting": "MCF7 [4]", "result": 54.3, "unit": "%"}, {"measurement": "Activity", "setting": "Mus musculus", "result": "Non-Toxic"}, {"measurement": "Activity", "setting": "MCF7 [5]", "result": "Dose-dependent effect"}, {"measurement": "Activity", "setting": "Bel-7402 [6]", "result": 8.51, "unit": "%"}, {"measurement": "Activity", "setting": "Bel-7402 [7]", "result": 57.83, "unit": "%"}, {"measurement": "Ratio", "setting": "MCF7 [8]", "result": 0.385}, {"measurement": "Ratio IC50", "setting": "[9]", "result": 4.07}, {"measurement": "Activity", "setting": "MCF7 [10]", "result": 9.32, "unit": "%"}, {"measurement": "Activity", "setting": "MCF7 [11]", "result": 16.83, "unit": "%"}, {"measurement": "Activity", "setting": "MCF7 [12]", "result": 2.18, "unit": "%"}, {"measurement": "IC50", "setting": "[13]", "result": 1560, "unit": "nM"}, {"measurement": "Activity", "setting": "MCF7 [14]", "result": 45.2, "unit": "%"}, {"measurement": "IC50", "setting": "Bel-7402 [15]", "result": 1030, "unit": "nM"}, {"measurement": "Activity", "setting": "Bel-7402 [16]", "result": 63.11, "unit": "%"}, {"measurement": "Activity", "setting": "MCF7 [17]", "result": 4.64, "unit": "%"}, {"measurement": "Activity", "setting": "Bel-7402 [18]", "result": 7.61, "unit": "%"}, {"measurement": "IC50", "setting": "BEL-7404 tumor cell line", "result": 5940, "unit": "nM"}, {"measurement": "Activity", "setting": "MCF7 [19]", "result": "Active"}]}
